A value given as a limit tells only on which side of the number the result lay.

The subject of this assay is RAW264.7. The assay is described as follows: Antiinflammatory activity in mouse RAW264.7 cells assessed as inhibition of LPS-induced nitric oxide production pretreated for 1 hr followed by LPS stimulation measured after 24 hrs by griess assay. The assay is classed as functional, cell-based. Put shortly:
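Compound added 1 h before lipopolysaccharide, then 24 h incubation. Culture supernatant mixed with Griess reagent, 10 min at room temperature; absorbance read at 550 nm, nitrite quantified from NaNO2 standard curve. Run in triplicate.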
On to `CC[C@H](C)C(=O)c1c(O)cc(OC)c2c1O[C@@]1(C)[C@@H]2C[C@H](C(C)C)[C@H]1C=O`, for which the IC50 is 15.3 µM.
`COc1cc(O)c(C(=O)CC(C)C)c2c1[C@@H]1C[C@H](C(C)C)C=C[C@]1(C)O2`: the IC50 was above 50 µM.
Consider `COc1cc(O)c(C(=O)C(C)C)c2c1[C@H]1C[C@H](C(C)C)[C@H]3O[C@H]3[C@@]1(C)O2`, for which the IC50 was above 50 µM.
The value for `CC[C@H](C)C(=O)c1c(O)cc(OC)c2c1O[C@@]1(C)[C@@H]2C[C@H](C(C)C)[C@H]2O[C@H]21` was above 50 µM; that for `CC[C@H](C)C(=O)c1c(O)cc(OC)c2c1O[C@]1(C)C=C[C@@H](C(C)C)C[C@H]21` was above 50 µM; that for `COc1cc(O)c(C(=O)C(C)C)c2c1[C@@H]1[C@@H](C(C)C)CC=C(C)[C@@H]1O2` was above 50 µM.
The figure for `COc1cc(O)c(C(=O)C(C)C)c2c1[C@H]1C[C@H](C(C)C)C=C[C@@]1(C)O2` is above 50 µM; for `COc1cc(O)c(C(=O)CC(C)C)c2c1[C@H]1C[C@H](C(C)C)C=C[C@@]1(C)O2` it is above 50 µM; for `COc1cc(O)c(C(=O)C(C)C)c2c1[C@H]1C[C@H](C(C)C)[C@@H](C=O)[C@@]1(C)O2` it is 17.7 µM.
The figure for `COc1ccc2c(c1)c(CC(=O)O)c(C)n2C(=O)c1ccc(Cl)cc1` [INDOMETHACIN] is 21.1 µM.

(Values after ChEMBL document CHEMBL4130602, “Rearranged Phloroglucinol-Monoterpenoid Adducts from Callistemon rigidus” (J Nat Prod, 2018).)
